Experimental data reported in ChEMBL document CHEMBL1671716, “Antimicrobial susceptibility patterns for recent clinical isolates of anaerobic bacteria in South Korea” (2010).
≈ marks a conversion by molar mass, not a printed value.

Experiments:
[1] = tested on: Parabacteroides distasonis; test: Antimicrobial activity against Bacteroides distasonis assessed as percent resistant isolates after 48 hrs by agar dilution method; assay type: functional
In short: (§1)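 CLSI agar dilution on recent Korean clinical anaerobe isolates. Inoculum 10^5 CFU per spot by replicator. Plates incubated in an anaerobic chamber at 37°C for 48 h. For piperacillin plus tazobactam, tazobactam was held constant at 4 μg/ml. Resistance and susceptibility rates derived from MICs.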

Prevotella intermedia = test: Antimicrobial activity against Prevotella intermedia after 48 hrs by agar dilution method; assay type: functional
In short: (§2)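 CLSI agar dilution (M11-A7); inoculum 10^5 CFU applied by replicator; plates incubated anaerobically 48 h at 37°C. For piperacillin-tazobactam, tazobactam held constant at 4 μg/ml.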

Phocaeicola vulgatus [2] = test: Antimicrobial activity against Bacteroides vulgatus assessed as percent susceptible isolates after 48 hrs by agar dilution method; assay type: functional
Fusobacterium mortiferum = test: Antimicrobial activity against Fusobacterium mortiferum after 48 hrs by agar dilution method; assay type: functional; in short: as §2
Bacteroides ovatus [3] = test: Antimicrobial activity against Bacteroides ovatus assessed as percent resistant isolates after 48 hrs by agar dilution method; assay type: functional; in short: as §1
[4] = tested on: Peptostreptococcus anaerobius; test: Antimicrobial activity against Peptostreptococcus anaerobius assessed as percent susceptible isolates after 48 hrs by agar dilution method; assay type: functional; in short: as §1
Bacteroides fragilis [5] = test: Antimicrobial activity against Bacteroides fragilis assessed as percent resistant isolates after 48 hrs by agar dilution method; assay type: functional; in short: as §1
[6] = tested on: Parabacteroides distasonis; test: Antimicrobial activity against Bacteroides distasonis after 48 hrs by agar dilution method; assay type: functional
In short: (§3)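 MICs on clinical anaerobe isolates by the CLSI agar dilution method. Inoculum of 10^5 CFU applied with a Steers replicator. Plates incubated 48 h at 37°C in an anaerobic chamber.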

Bifidobacterium sp. = test: Antimicrobial activity against Bifidobacterium sp. assessed as percent susceptible isolates after 48 hrs by agar dilution method; assay type: functional; in short: as §2
Prevotella bivia = test: Antimicrobial activity against Prevotella bivia after 48 hrs by agar dilution method; assay type: functional; in short: as §2
Actinomyces naeslundii [7] = test: Antimicrobial activity against Actinomyces naeslundii after 48 hrs by agar dilution method; assay type: functional; in short: as §3
Phocaeicola vulgatus [8] = test: Antimicrobial activity against Bacteroides vulgatus assessed as percent resistant isolates after 48 hrs by agar dilution method; assay type: functional; in short: as §1
Hoylesella oralis [9] = test: Antimicrobial activity against Prevotella oralis after 48 hrs by agar dilution method; assay type: functional; in short: as §2
Fusobacterium nucleatum = test: Antimicrobial activity against Fusobacterium nucleatum after 48 hrs by agar dilution method; assay type: functional; in short: as §2
Hoylesella oralis [10] = test: Antimicrobial activity against Prevotella oralis assessed as percent susceptible isolates after 48 hrs by agar dilution method; assay type: functional
In short: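 CLSI agar dilution MIC testing of clinical isolates. 10^5 CFU spotted by replicator, plates incubated 48 h at 37°C in an anaerobic chamber. Susceptibility rates derived from the MICs.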

[11] = tested on: Porphyromonas asaccharolytica; test: Antimicrobial activity against Porphyromonas asaccharolytica after 48 hrs by agar dilution method; assay type: functional; in short: as §2
Finegoldia magna = test: Antimicrobial activity against Finegoldia magna assessed as percent susceptible isolates after 48 hrs by agar dilution method; assay type: functional; in short: as §2
Parvimonas micra = test: Antimicrobial activity against Peptostreptococcus micros after 48 hrs by agar dilution method; assay type: functional; in short: as §2
Schaalia meyeri [12] = test: Antimicrobial activity against Actinomyces meyeri after 48 hrs by agar dilution method; assay type: functional; in short: as §3
Actinomyces israelii [13] = test: Antimicrobial activity against Actinomyces israelii assessed as percent susceptible isolates after 48 hrs by agar dilution method; assay type: functional
Schaalia meyeri [14] = test: Antimicrobial activity against Actinomyces meyeri assessed as percent susceptible isolates after 48 hrs by agar dilution method; assay type: functional
Bacteroides fragilis [15] = test: Antimicrobial activity against Bacteroides fragilis assessed as percent susceptible isolates after 48 hrs by agar dilution method; assay type: functional
Actinomyces naeslundii [16] = test: Antimicrobial activity against Actinomyces naeslundii assessed as percent resistant isolates after 48 hrs by agar dilution method; assay type: functional; in short: as §1
Bacteroides ovatus [17] = test: Antimicrobial activity against Bacteroides ovatus assessed as percent susceptible isolates after 48 hrs by agar dilution method; assay type: functional
Prevotella buccae [18] = test: Antimicrobial activity against Prevotella buccae after 48 hrs by agar dilution method; assay type: functional; conditions: Segatella buccae; in short: as §2
[19] = tested on: Bacteroides thetaiotaomicron; test: Antimicrobial activity against Bacteroides thetaiotaomicron assessed as percent susceptible isolates after 48 hrs by agar dilution method; assay type: functional
Prevotella buccae [20] = test: Antimicrobial activity against Prevotella buccae assessed as percent susceptible isolates after 48 hrs by agar dilution method; assay type: functional, Segatella buccae; in short: as §2
Actinomyces israelii [21] = test: Antimicrobial activity against Actinomyces israelii after 48 hrs by agar dilution method; assay type: functional; in short: as §3
Bacteroides fragilis [22] = test: Antimicrobial activity against Bacteroides fragilis after 48 hrs by agar dilution method; assay type: functional; in short: as §3

Q: With `CO[C@@]1(NC(=O)Cc2cccs2)C(=O)N2C(C(=O)O)=C(COC(N)=O)CS[C@@H]21` [CEFOXITIN] as the compound, how does the Activity [1] read?
A: 7%

Q: And the MIC50 (Prevotella intermedia)?
A: 2 µg/mL (≈ 4.68 µM)

Q: And the MIC90 (Prevotella intermedia)?
A: 4 µg/mL (≈ 9.36 µM)

Q: What about the Activity (Phocaeicola vulgatus [2]) of the same compound?
A: 25%

Q: And the MIC (Fusobacterium mortiferum)?
A: 0.06 µg/mL (≈ 0.14 µM)

Q: And the Activity (Bacteroides ovatus [3])?
A: 7%

Q: And the Activity [4]?
A: 100%

Q: And the Activity (Bacteroides fragilis [5])?
A: 5%

Q: And the MIC50 [6]?
A: 32 µg/mL (≈ 74.9 µM)

Q: And the MIC90 [6]?
A: 32 µg/mL (≈ 74.9 µM)

Q: What about the Activity (Bifidobacterium sp.) of the same compound?
A: 92%

Q: And the MIC50 (Prevotella bivia)?
A: 1 µg/mL (≈ 2.34 µM)

Q: And the MIC90 (Prevotella bivia)?
A: 32 µg/mL (≈ 74.9 µM)

Q: And the MIC50 (Actinomyces naeslundii [7])?
A: 2 µg/mL (≈ 4.68 µM)

Q: What about the MIC90 (Actinomyces naeslundii [7]) of the same compound?
A: 16 µg/mL (≈ 37.4 µM)

Q: What about the Activity (Phocaeicola vulgatus [8]) of the same compound?
A: 7%

Q: And the MIC50 (Hoylesella oralis [9])?
A: 1 µg/mL (≈ 2.34 µM)

Q: And the MIC90 (Hoylesella oralis [9])?
A: 32 µg/mL (≈ 74.9 µM)

Q: What about the MIC (Fusobacterium nucleatum) of the same compound?
A: 0.06 µg/mL (≈ 0.14 µM)

Q: And the Activity (Hoylesella oralis [10])?
A: 89%

Q: And the MIC [11]?
A: 0.06 µg/mL (≈ 0.14 µM)

Q: And the Activity (Finegoldia magna)?
A: 100%

Q: What about the MIC50 (Parvimonas micra) of the same compound?
A: 1 µg/mL (≈ 2.34 µM)

Q: And the MIC90 (Parvimonas micra)?
A: 16 µg/mL (≈ 37.4 µM)

Q: And the MIC50 (Schaalia meyeri [12])?
A: 2 µg/mL (≈ 4.68 µM)

Q: What about the MIC90 (Schaalia meyeri [12]) of the same compound?
A: 16 µg/mL (≈ 37.4 µM)

Q: What about the Activity (Actinomyces israelii [13]) of the same compound?
A: 92%

Q: And the Activity (Schaalia meyeri [14])?
A: 92%

Q: And the Activity (Bacteroides fragilis [15])?
A: 79%

Q: What about the Activity (Actinomyces naeslundii [16]) of the same compound?
A: 0%

Q: And the Activity (Bacteroides ovatus [17])?
A: 25%

Q: And the MIC50 (Prevotella buccae [18])?
A: 1 µg/mL (≈ 2.34 µM)

Q: What about the MIC90 (Prevotella buccae [18]) of the same compound?
A: 32 µg/mL (≈ 74.9 µM)

Q: And the Activity [19]?
A: 25%

Q: And the Activity (Prevotella buccae [20])?
A: 89%

Q: And the MIC50 (Actinomyces israelii [21])?
A: 2 µg/mL (≈ 4.68 µM)

Q: And the MIC90 (Actinomyces israelii [21])?
A: 16 µg/mL (≈ 37.4 µM)

Q: What about the MIC50 (Bacteroides fragilis [22]) of the same compound?
A: 16 µg/mL (≈ 37.4 µM)

Q: What about the MIC90 (Bacteroides fragilis [22]) of the same compound?
A: 32 µg/mL (≈ 74.9 µM)

Q: Which Activity [1] does the source give for `O=C(N[C@H](CO)[C@H](O)c1ccc([N+](=O)[O-])cc1)C(Cl)Cl` [CHLORAMPHENICOL] here?
A: 0%

Q: What about the MIC (Prevotella intermedia) of the same compound?
A: 0.5 µg/mL (≈ 1.55 µM)

Q: And the MIC50 (Prevotella intermedia)?
A: 0.5 µg/mL (≈ 1.55 µM)

Q: What about the MIC90 (Prevotella intermedia) of the same compound?
A: 1 µg/mL (≈ 3.09 µM)

Q: And the Activity (Phocaeicola vulgatus [2])?
A: 98%

Q: What about the MIC (Fusobacterium mortiferum) of the same compound?
A: 0.13 µg/mL (≈ 0.402 µM)

Q: What about the Activity (Bacteroides ovatus [3]) of the same compound?
A: 0%

Q: What about the Activity [4] of the same compound?
A: 100%

Q: What about the Activity (Bacteroides fragilis [5]) of the same compound?
A: 0%

Q: And the MIC [6]?
A: 4 µg/mL (≈ 12.4 µM)

Q: What about the MIC50 [6] of the same compound?
A: 4 µg/mL (≈ 12.4 µM)

Q: And the MIC90 [6]?
A: 8 µg/mL (≈ 24.8 µM)

Q: And the Activity (Bifidobacterium sp.)?
A: 92%

Q: What about the MIC50 (Prevotella bivia) of the same compound?
A: 4 µg/mL (≈ 12.4 µM)

Q: And the MIC90 (Prevotella bivia)?
A: 8 µg/mL (≈ 24.8 µM)

Q: What about the MIC (Actinomyces naeslundii [7]) of the same compound?
A: 1 µg/mL (≈ 3.09 µM)

Q: What about the MIC50 (Actinomyces naeslundii [7]) of the same compound?
A: 1 µg/mL (≈ 3.09 µM)

Q: What about the MIC90 (Actinomyces naeslundii [7]) of the same compound?
A: 2 µg/mL (≈ 6.19 µM)

Q: And the Activity (Phocaeicola vulgatus [8])?
A: 0%

Q: What about the MIC50 (Hoylesella oralis [9]) of the same compound?
A: 4 µg/mL (≈ 12.4 µM)

Q: What about the MIC90 (Hoylesella oralis [9]) of the same compound?
A: 8 µg/mL (≈ 24.8 µM)

Q: What about the MIC (Fusobacterium nucleatum) of the same compound?
A: 0.13 µg/mL (≈ 0.402 µM)

Q: What about the Activity (Hoylesella oralis [10]) of the same compound?
A: 100%

Q: And the MIC [11]?
A: 0.13 µg/mL (≈ 0.402 µM)

Q: And the Activity (Finegoldia magna)?
A: 100%

Q: And the MIC50 (Parvimonas micra)?
A: 2 µg/mL (≈ 6.19 µM)

Q: What about the MIC90 (Parvimonas micra) of the same compound?
A: 2 µg/mL (≈ 6.19 µM)

Q: And the MIC (Schaalia meyeri [12])?
A: 1 µg/mL (≈ 3.09 µM)

Q: And the MIC50 (Schaalia meyeri [12])?
A: 1 µg/mL (≈ 3.09 µM)

Q: And the MIC90 (Schaalia meyeri [12])?
A: 2 µg/mL (≈ 6.19 µM)

Q: And the Activity (Actinomyces israelii [13])?
A: 92%

Q: What about the Activity (Schaalia meyeri [14]) of the same compound?
A: 92%

Q: What about the Activity (Bacteroides fragilis [15]) of the same compound?
A: 98%

Q: And the Activity (Actinomyces naeslundii [16])?
A: 0%

Q: What about the Activity (Bacteroides ovatus [17]) of the same compound?
A: 98%

Q: What about the MIC50 (Prevotella buccae [18]) of the same compound?
A: 4 µg/mL (≈ 12.4 µM)

Q: What about the MIC90 (Prevotella buccae [18]) of the same compound?
A: 8 µg/mL (≈ 24.8 µM)

Q: What about the Activity [19] of the same compound?
A: 98%

Q: What about the Activity (Prevotella buccae [20]) of the same compound?
A: 100%

Q: And the MIC (Actinomyces israelii [21])?
A: 1 µg/mL (≈ 3.09 µM)

Q: And the MIC50 (Actinomyces israelii [21])?
A: 1 µg/mL (≈ 3.09 µM)

Q: What about the MIC90 (Actinomyces israelii [21]) of the same compound?
A: 2 µg/mL (≈ 6.19 µM)

Q: And the MIC50 (Bacteroides fragilis [22])?
A: 4 µg/mL (≈ 12.4 µM)

Q: What about the MIC90 (Bacteroides fragilis [22]) of the same compound?
A: 4 µg/mL (≈ 12.4 µM)
